Measured values from ChEMBL document CHEMBL3286132, “Syntheses, characterization and evaluation of novel 2,6-diarylpiperidin-4-ones as potential analgesic-antipyretic agents” (Eur J Med Chem, 2014).

Key:
Rattus norvegicus [1] = assay: Antipyretic activity in Wistar rat assessed as reduction in Brewer's yeast-induced hyperthermia measured as rectal temperature at 150 mg/kg, po administered 18 hrs post challenge measured after 1 hr post dose (reference value: 39.300 +/- 0.071 degC); format: functional
How it was run: (§1)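 Male Wistar rats (200-300 g), fasted, groups of 5. Fever induced by sc 15% brewer's yeast in normal saline (10 ml/kg). Rectal temperature taken with a digital thermometer inserted about 7 mm. After 18 h, rats at 38 °C or above were used. Dosed orally as suspension in 0.5% CMC; vehicle controls. Temperature then read at set times after dosing. Values are means of five.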

Rattus norvegicus [2] = assay: Antipyretic activity in Wistar rat assessed as reduction in Brewer's yeast-induced hyperthermia measured as rectal temperature at 150 mg/kg, po administered 18 hrs post challenge measured after 2 hrs post dose (reference value: 39.320 +/- 0.102 degC); format: functional; how it was run: as §1
Rattus norvegicus [3] = assay: Antipyretic activity in Wistar rat assessed as reduction in Brewer's yeast-induced hyperthermia measured as rectal temperature at 150 mg/kg, po administered 18 hrs post challenge measured after 3 hrs post dose (reference value: 39.400 +/- 0.071 degC); format: functional; how it was run: as §1
[4] = Partition co-efficient, log P of the compound in ocatanol-water by shake flask method; format: physicochemical; settings: octanol/water
How it was run: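 Shake-flask method: 2 mg dissolved in 50 ml water plus 50 ml octanol, shaken 30 min and left 24 h to equilibrate. Phases were separated, and octanol-phase concentration was taken from absorbance against a standard curve. Log P was calculated from that concentration.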

[5] = Hydrolysis of the compound in simulated intestinal fluid at 10 mg after 120 mins by spectrophotometry; format: ADME; settings: read-out: Drug degradation
How it was run: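 Samples shaken on an orbital shaker at 37 ± 2 °C in simulated intestinal fluid. Aliquots were drawn at 0, 15, 30, 45, 60, 75, 90, 105 and 120 min, then diluted, filtered and read spectrophotometrically at each compound's λmax. % hydrolysed = (A0 − A120)/A0 × 100.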

Mus musculus [6] = assay: Analgesic activity in albino mouse assessed as inhibition of acetic acid-induced writhing at 60 mg/kg, po administered 1 hr prior challenge relative to control; format: functional
How it was run: (§2)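 Male albino mice (25-30 g), fasted 20-24 h, groups of 5. Dosed orally as suspension in 0.5% sodium CMC; vehicle controls. 1 h later, 1% acetic acid in normal saline (10 ml/kg) given ip. Starting 5 min after injection, writhes counted over 30 min. Percent inhibition calculated from group mean writhes versus control.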

Mus musculus [7] = assay: Neurotoxicity in po dosed albino mouse assessed as alteration of motor activity […] by rotarod test; format: toxicity, organism-based; settings: in vivo
Rattus norvegicus [8] = assay: Antipyretic activity in Wistar rat assessed as reduction in Brewer's yeast-induced hyperthermia measured as rectal temperature at 60 mg/kg, po administered 18 hrs post challenge measured after 1 hr post dose (reference value: 39.300 +/- 0.071 degC); format: functional; how it was run: as §1
Rattus norvegicus [9] = assay: Antipyretic activity in Wistar rat assessed as reduction in Brewer's yeast-induced hyperthermia measured as rectal temperature at 60 mg/kg, po administered 18 hrs post challenge measured after 3 hrs post dose (reference value: 39.400 +/- 0.071 degC); format: functional; how it was run: as §1
Rattus norvegicus [10] = assay: Antipyretic activity in Wistar rat assessed as reduction in Brewer's yeast-induced hyperthermia measured as rectal temperature at 60 mg/kg, po administered 18 hrs post challenge measured after 2 hrs post dose (reference value: 39.320 +/- 0.102 degC); format: functional; how it was run: as §1
Mus musculus [11] = assay: Analgesic activity in albino mouse assessed as inhibition of acetic acid-induced writhing at 10 mg/kg, po administered 1 hr prior challenge relative to control; format: functional; how it was run: as §2
Mus musculus [12] = assay: Neurotoxicity in albino mouse assessed as alteration of motor activity at 2 mg/kg, po measured after 60 mins for 60 secs by rotarod test; format: toxicity, organism-based; design: dose 2 mg/kg, route oral; settings: in vivo
How it was run: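 Male albino mice on a 1 in. knurled wooden rod rotating at 6–10 rpm. Testing began 60 min after oral dosing. Neurological toxicity was defined as failure to stay on the rod for 1 min or more.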

CC(=O)Nc1ccc(O)cc1 [ACETAMINOPHEN]
T (Rattus norvegicus [1]): 37.88 °C | T (Rattus norvegicus [2]): 37.14 °C | T (Rattus norvegicus [3]): 37.1 °C

CC1C(=O)CC(c2ccc(F)cc2)N(C(=O)CCl)C1c1ccc(O)cc1 (stereo not given)
logP [4]: 1.14 | degraded at 2 h [5]: 43.2% | inhibition in vivo at 60 mg/kg (Mus musculus [6]): 51.2% | Activity (Mus musculus [7]): Non-toxic | T (Rattus norvegicus [8]): 38.72 °C | T (Rattus norvegicus [9]): 37.16 °C | T (Rattus norvegicus [10]): 38.3 °C

CC1C(=O)CC(c2ccc(Cl)cc2)N(C(=O)CCl)C1c1ccc(O)cc1 (stereo not given)
logP [4]: 1.05 | degraded at 2 h [5]: 42.7% | inhibition in vivo at 60 mg/kg (Mus musculus [6]): 39.7% | Activity (Mus musculus [7]): Non-toxic | T (Rattus norvegicus [8]): 38.92 °C | T (Rattus norvegicus [9]): 37.14 °C | T (Rattus norvegicus [10]): 38.5 °C

O=C(O)Cc1ccccc1Nc1c(Cl)cccc1Cl [DICLOFENAC SODIUM]
inhibition in vivo at 10 mg/kg (Mus musculus [11]): 56.5%

COc1ccc(C2C(C)C(=O)CC(c3ccc(F)cc3)N2C(=O)CN2CCN(C)CC2)cc1 (stereo not given)
logP [4]: 1.53 | degraded at 2 h [5]: 2.51% | inhibition in vivo at 60 mg/kg (Mus musculus [6]): 55.2% | Activity (Mus musculus [7]): Non-toxic | T (Rattus norvegicus [8]): 38.18 °C | T (Rattus norvegicus [9]): 37.1 °C | T (Rattus norvegicus [10]): 37.44 °C

COc1ccc(C2C(C)C(=O)CC(c3ccc(F)cc3)N2C(=O)CCl)cc1 (stereo not given)
logP [4]: 1.42 | degraded at 2 h [5]: 2.01% | inhibition in vivo at 60 mg/kg (Mus musculus [6]): 51.2% | Activity (Mus musculus [7]): Non-toxic | T (Rattus norvegicus [8]): 38.58 °C | T (Rattus norvegicus [9]): 37.2 °C | T (Rattus norvegicus [10]): 37.9 °C

CN1C(=O)CN=C(c2ccccc2)c2cc(Cl)ccc21 [DIAZEPAM]
Activity (Mus musculus [12]): Toxic

COc1ccc(C2C(C)C(=O)CC(c3ccc(Cl)cc3)N2C(=O)CN2CCN(C)CC2)cc1 (stereo not given)
logP [4]: 1.48 | degraded at 2 h [5]: 18.8% | inhibition in vivo at 60 mg/kg (Mus musculus [6]): 53% | Activity (Mus musculus [7]): Non-toxic | T (Rattus norvegicus [8]): 38.52 °C | T (Rattus norvegicus [9]): 37.28 °C | T (Rattus norvegicus [10]): 37.68 °C

COc1ccc(C2C(C)C(=O)CC(c3ccc(Cl)cc3)N2C(=O)CCl)cc1 (stereo not given)
logP [4]: 1.29 | degraded at 2 h [5]: 2.68% | inhibition in vivo at 60 mg/kg (Mus musculus [6]): 44.1% | Activity (Mus musculus [7]): Non-toxic | T (Rattus norvegicus [8]): 38.76 °C | T (Rattus norvegicus [9]): 37.2 °C | T (Rattus norvegicus [10]): 38.36 °C

CC1C(=O)CC(c2ccc(Cl)cc2)N(C(=O)CCl)C1c1ccc(N(C)C)cc1 (stereo not given)
logP [4]: 1.24 | degraded at 2 h [5]: 76.8% | inhibition in vivo at 60 mg/kg (Mus musculus [6]): 17.8% | Activity (Mus musculus [7]): Non-toxic | T (Rattus norvegicus [8]): 39 °C | T (Rattus norvegicus [9]): 37.86 °C | T (Rattus norvegicus [10]): 38.56 °C

CC1C(=O)CC(c2ccc(Cl)cc2)N(C(=O)CN2CCN(C)CC2)C1c1ccc(N(C)C)cc1 (stereo not given)
logP [4]: 1.35 | degraded at 2 h [5]: 77.6% | inhibition in vivo at 60 mg/kg (Mus musculus [6]): 28.1% | Activity (Mus musculus [7]): Non-toxic | T (Rattus norvegicus [8]): 38.9 °C | T (Rattus norvegicus [9]): 37.52 °C | T (Rattus norvegicus [10]): 38.14 °C

CC1C(=O)CC(c2ccc(F)cc2)N(C(=O)CN2CCN(C)CC2)C1c1ccc(Cl)cc1 (stereo not given)
logP [4]: 2.09 | degraded at 2 h [5]: 4.49% | inhibition in vivo at 60 mg/kg (Mus musculus [6]): 65.5% | Activity (Mus musculus [7]): Non-toxic | T (Rattus norvegicus [8]): 37.9 °C | T (Rattus norvegicus [9]): 37.18 °C | T (Rattus norvegicus [10]): 37.16 °C

CC1C(=O)CC(c2ccc(F)cc2)N(C(=O)CCl)C1c1ccc(Cl)cc1 (stereo not given)
logP [4]: 1.72 | degraded at 2 h [5]: 1.17% | inhibition in vivo at 60 mg/kg (Mus musculus [6]): 57.6% | Activity (Mus musculus [7]): Non-toxic | T (Rattus norvegicus [8]): 38.14 °C | T (Rattus norvegicus [9]): 37.16 °C | T (Rattus norvegicus [10]): 37.54 °C
